Active and inactive are the calls of the source. The calls are words filed in the database; no cut-off is given here.
Key:
MDA-MB-231 [1] = experiment: Antitumor activity against human MDA-MB-231 cells assessed as inhibit cell proliferation incubated for 72 hrs by CCK-8 assay; format: functional, cell-based; conditions: MDA-MB-231, 72 h
Procedure, shortened: (§1)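 CCK8 viability readout. Culture media: HCC1937, A549, HeLa and GTL-16 in RPMI 1640; MDA-MB-231, MCF-7 and HepG2 in high-glucose DMEM; all with 10% FBS and penicillin/streptomycin, 37 °C, 5% CO2. 4×10^3–6×10^3 cells/well, 24 h, then compounds in serum-free medium, 72 h at 37 °C. 10% CCK8, 2 h, OD 450/630 nm. Five wells per group; IC50 from inhibition rate; three independent experiments, mean ± SD.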

MCF7 = experiment: Antitumor activity against human MCF7 cells assessed as inhibit cell proliferation incubated for 72 hrs by CCK-8 assay; format: functional, cell-based; conditions: MCF7, 72 h; procedure, shortened: as §1
A549 = experiment: Antitumor activity against human A549 cells assessed as inhibit cell proliferation incubated for 72 hrs by CCK-8 assay; format: functional, cell-based; conditions: A549, 72 h; procedure, shortened: as §1
HepG2 = experiment: Antitumor activity against human HepG2 cells assessed as inhibit cell proliferation incubated for 72 hrs by CCK-8 assay; format: functional, cell-based; conditions: HepG2, 72 h; procedure, shortened: as §1
GTL 16 cell line = experiment: Antitumor activity against human GTL 16 cell line assessed as inhibit cell proliferation incubated for 72 hrs by CCK-8 assay; format: functional, cell-based; conditions: GTL 16, 72 h; procedure, shortened: as §1
MDA-MB-231 [2] = experiment: Inhibition of colony formation in human MDA-MB-231 cells assessed as decrease in number of colony forming cells at 0.44 to 3.52 incubated for 48 hrs by crystal violet staining based assay; format: functional, cell-based; conditions: DDE = dose-dependent effect
Procedure, shortened: (§2)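 Colony formation, MDA-MB-231: 800 cells/well, three replicate wells per group, grown 5–7 days at 37 °C, 5% CO2 until 30–50-cell clusters formed. Drug then added for 24, 48 or 72 h. Washed with cold PBS, fixed in 4% paraformaldehyde 30 min, stained with 0.5% crystal violet, imaged, colonies counted; n = 3.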

MDA-MB-231 [3] = experiment: Inhibition of colony formation in human MDA-MB-231 cells assessed as decrease in number of colony forming cells at 1.76 uM incubated upto 72 hrs by crystal violet staining based assay; format: functional, cell-based; conditions: TDE = time-dependent effect; procedure, shortened: as §2
MDA-MB-231 [4] = experiment: Induction of apoptosis in human MDA-MB-231 cells assessed as half-moon, loop and ellipse shaped fragment formation at 0.88 to 3.52 uM incubated for 48 hrs by Hoechst 33258 staining based fluorescence microscopic analysis; format: functional, cell-based; conditions: dose 0.88-3.52 µM, DDE = dose-dependent effect
Procedure, shortened: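 MDA-MB-231 seeded at 2×10^5–3×10^5 per well and incubated overnight (37 °C, 5% CO2). Exposed to compound for 48 h. Fixed in methanol 30 min, then stained with Hoechst 33258 for 30 min at room temperature in the dark. Nuclear morphology scored by fluorescence microscopy; n = 3, mean ± SD.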

MDA-MB-231 [5] = experiment: Induction of apoptosis in human MDA-MB-231 cells assessed as necrotic cells at 0.88 uM incubated for 48 hrs AnnexinV/ propidium iodide staining based flow cytometry (Rvb= 0.54%); format: functional
MDA-MB-231 [6] = experiment: Induction of apoptosis in human MDA-MB-231 cells assessed as necrotic cells at 2.2 uM incubated for 48 hrs AnnexinV/ propidium iodide staining based flow cytometry (Rvb= 0.54%); format: functional
MDA-MB-231 [7] = experiment: Induction of apoptosis in human MDA-MB-231 cells assessed as necrotic cells at 7.04 uM incubated for 48 hrs AnnexinV/ propidium iodide staining based flow cytometry (Rvb= 0.54%); format: functional
MDA-MB-231 [8] = experiment: Induction of apoptosis in human MDA-MB-231 cells assessed as early apoptotic cells at 3.52 uM incubated for 48 hrs AnnexinV/ propidium iodide staining based flow cytometry (Rvb= 0.3%); format: functional
MDA-MB-231 [9] = experiment: Induction of apoptosis in human MDA-MB-231 cells assessed as early apoptotic cells at 7.04 uM incubated for 48 hrs AnnexinV/ propidium iodide staining based flow cytometry (Rvb= 0.3%); format: functional
MDA-MB-231 [10] = experiment: Induction of apoptosis in human MDA-MB-231 cells assessed as late apoptotic cells at 1.76 uM incubated for 48 hrs AnnexinV/ propidium iodide staining based flow cytometry (Rvb= 0.40%); format: functional
MDA-MB-231 [11] = experiment: Induction of apoptosis in human MDA-MB-231 cells assessed as late apoptotic cells at 3.52 uM incubated for 48 hrs AnnexinV/ propidium iodide staining based flow cytometry (Rvb= 0.40%); format: functional
MDA-MB-231 [12] = experiment: Induction of apoptosis in human MDA-MB-231 cells assessed as late apoptotic cells at 7.04 uM incubated for 48 hrs AnnexinV/ propidium iodide staining based flow cytometry (Rvb= 0.40%); format: functional
MDA-MB-231 [13] = experiment: Induction of apoptosis in human MDA-MB-231 cells assessed as viable cells at 1.76 uM incubated for 48 hrs AnnexinV/ propidium iodide staining based flow cytometry (Rvb= 99.02%); format: functional; conditions: read-out: Activity
MDA-MB-231 [14] = experiment: Induction of apoptosis in human MDA-MB-231 cells assessed as viable cells at 2.2 uM incubated for 48 hrs AnnexinV/ propidium iodide staining based flow cytometry (Rvb= 99.02%); format: functional; conditions: read-out: Activity
MDA-MB-231 [15] = experiment: Induction of apoptosis in human MDA-MB-231 cells assessed as viable cells at 7.04 uM incubated for 48 hrs AnnexinV/ propidium iodide staining based flow cytometry (Rvb= 99.02%); format: functional; conditions: read-out: Activity
MDA-MB-231 [16] = experiment: Inhibition of cell invasion in human MDA-MB-231 cells assessed as decrease in number of cells crossing microporous membrane at 0.88 to 3.52 uM incubated for 48 hrs by crystal violet staining based transwell invasion assay; format: functional; conditions: dose 0.88-3.52 µM, DDE = dose-dependent effect
Procedure, shortened: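 Transwell invasion, MDA-MB-231. Cells in serum-free medium in the upper chamber with compound; complete medium below. 48 h at 37 °C. Methanol fixation 2 h, non-invaded cells swabbed off, 0.5% crystal violet 30 min. Invaded cells photographed and counted; n = 3, mean ± SD.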

MDA-MB-231 [17] = experiment: Inhibition of cell migration in human MDA-MB-231 cells at 0.88 uM incubated for 12 hrs by scratch wound healing assay; format: functional, cell-based
MDA-MB-231 [18] = experiment: Inhibition of PI3K/AKT signalling pathway in human MDA-MB-231 cells assessed as decrease in phosphorylated PI3K level at 1 to 10 uM incubated for 48 hrs by western blot analysis; format: cell-based; conditions: dose 1-10 µM, DDE = dose-dependent effect
Procedure, shortened: (§3)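 MDA-MB-231 treated at 1, 5 and 10 μM at 37 °C, then lysed in RIPA/PMSF for 30 min at 0 °C and cleared at 14 000 × g, 4 °C. Protein quantified by BCA; 40 μg resolved by SDS-PAGE and transferred to PVDF. Blocked in 5% skim milk, primary antibody overnight at 4 °C, secondary 2 h at room temperature, chemiluminescent imaging.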

MDA-MB-231 [19] = experiment: Inhibition of PI3K/AKT signalling pathway in human MDA-MB-231 cells assessed as decrease in phosphorylated AKT level at 1 to 10 uM incubated for 48 hrs by western blot analysis; format: cell-based; conditions: dose 1-10 µM, DDE = dose-dependent effect; procedure, shortened: as §3
MDA-MB-231 [20] = experiment: Inhibition of PI3K/AKT signalling pathway in human MDA-MB-231 cells assessed as upregulation of PTEN expression at 1 to 10 uM incubated for 48 hrs by western blot analysis; format: cell-based; conditions: dose 1-10 µM, DDE = dose-dependent effect; procedure, shortened: as §3
MDA-MB-231 [21] = experiment: Induction of apoptosis in human MDA-MB-231 cells assessed as upregulation of Caspase-3 expression at 1 to 10 uM incubated for 48 hrs by western blot analysis; format: functional, cell-based; conditions: dose 1-10 µM, DDE = dose-dependent effect

- IC50 (MDA-MB-231 [1]): 1.76 µM
- IC50 (MCF7): 2.89 µM
- IC50 (A549): 3.58 µM
- IC50 (HepG2): 4.61 µM
SMILES: O=C(Nc1cccc(-c2oc3cc(-c4ccc(F)cc4)ccc3c(=O)c2O)c1)c1ccc(Cl)nc1
- IC50 (GTL 16 cell line): 7.52 µM
- inhibition (MDA-MB-231 [2]): Dde
- inhibition (MDA-MB-231 [3]): Tde
- Activity (MDA-MB-231 [4]): Dde
- Activity (MDA-MB-231 [5]): 0.63%
- Activity (MDA-MB-231 [6]): 1.53%
- Activity (MDA-MB-231 [7]): 1.92%
- Activity (MDA-MB-231 [8]): 15.04%
- Activity (MDA-MB-231 [9]): 23.85%
- Activity (MDA-MB-231 [10]): 49.45%
- Activity (MDA-MB-231 [11]): 14.4%
- Activity (MDA-MB-231 [12]): 68.54%
- viability at 1.76 µM (MDA-MB-231 [13]): 45.8%
- viability at 2.2 µM (MDA-MB-231 [14]): 29.8%
- viability at 7.04 µM (MDA-MB-231 [15]): 5.68%
- inhibition (MDA-MB-231 [16]): Dde
- inhibition (MDA-MB-231 [17]): Active
- inhibition (MDA-MB-231 [18]): Dde
- inhibition (MDA-MB-231 [19]): Dde
- inhibition (MDA-MB-231 [20]): Dde
- Activity (MDA-MB-231 [21]): Dde

Reference: ChEMBL document CHEMBL5104204, “Synthesis and in vitro anticancer evaluation of novel flavonoid-based amide derivatives as regulators of the PI3K/AKT signal pathway for TNBC treatment” (RSC Med Chem, 2022)
